Test results from ChEMBL document CHEMBL4689842, “EUbOPEN Chemogenomics Library wave 1” (2021).

What was measured:
[1] = test system: HEK-293T; experiment: Incucyte cell viability with HEK293T; type: toxicity, cell-based; conditions: human, 10 µM, compound concentration 10 uM; further: filed as whole numbers so only -1 and 0 and 1 occur
[2] = test system: U2OS; experiment: Multiplex assay against U2OS; type: toxicity, cell-based; conditions: human
In short: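 Live cells were stained at seeding with Hoechst33342, BioTracker Green Microtubule Cytoskeleton Dye, MitoTracker Red and Annexin V Alexa Fluor 680, then imaged on a CQ1 microscope at 37°C and 5% CO2 after compound addition. CellPathfinder machine-learning gating split cells into Hoechst high-intensity objects or normal cells. Normal cells were split into healthy, pyknosed or fragmented nuclei, and pyknosed cells into mitotic or apoptotic. Tubulin, mitochondrial-mass and membrane-permeability phenotypes are per cents of healthy-nucleus cells.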

[3] = 12 h, 1 µM, compound concentration 1 uM, replicate 1
[4] = 12 h, 1 µM, compound concentration 1 uM, replicate 2
[5] = 12 h, 10 µM, compound concentration 10 uM, replicate 1
[6] = 12 h, 10 µM, compound concentration 10 uM, replicate 2
[7] = 24 h, 1 µM, compound concentration 1 uM, replicate 1
[8] = 24 h, 1 µM, compound concentration 1 uM, replicate 2
[9] = 24 h, 10 µM, compound concentration 10 uM, replicate 1

CN(c1cc(C(F)(F)F)nc(OCCC(=O)O)n1)c1cccc2c1CCC2
Growth Rate ([1]; 0 h, replicate number 1, timepoint 0 hours): 0 | Growth Rate ([1]; 6 h, replicate number 2, timepoint 6 hours): 0 | Growth Rate ([1]; 12 h, replicate number 1, timepoint 12 hours): 1 | Growth Rate ([1]; 18 h, replicate number 1, timepoint 18 hours): 1 | Growth Rate ([1]; 24 h, replicate number 1, timepoint 24 hours): 1 | Population Apoptotic (%) [2, 3]: 33% | Population Fragmented Nuclei (%) [2, 3]: 24% | Population Healthy Nuclei (%) [2, 3]: 64% | Population Hoechst High Intensity Objects (%) [2, 3]: 11% | Population Membrane Permeable-Phenotype (%) [2, 3]: 8% | Population Mitochondria Different-Phenotype (%) [2, 3]: 12% | Population Mitotic Cells (%) [2, 3]: 66% | Population Normal (%) [2, 3]: 88% | Population Pyknosed Nuclei (%) [2, 3]: 11% | Population Tubulin-Different-Phenotype (%) [2, 3]: 10% | Total Cell Count [2, 3]: 191 | Population Apoptotic (%) [2, 4]: 0% | Population Fragmented Nuclei (%) [2, 4]: 9% | Population Healthy Nuclei (%) [2, 4]: 80% | Population Hoechst High Intensity Objects (%) [2, 4]: 12% | Population Membrane Permeable-Phenotype (%) [2, 4]: 4% | Population Mitochondria Different-Phenotype (%) [2, 4]: 20% | Population Mitotic Cells (%) [2, 4]: 100% | Population Normal (%) [2, 4]: 87% | Population Pyknosed Nuclei (%) [2, 4]: 9% | Population Tubulin-Different-Phenotype (%) [2, 4]: 28% | Total Cell Count [2, 4]: 65 | Population Apoptotic (%) [2, 5]: 23% | Population Fragmented Nuclei (%) [2, 5]: 11% | Population Healthy Nuclei (%) [2, 5]: 77% | Population Hoechst High Intensity Objects (%) [2, 5]: 5% | Population Membrane Permeable-Phenotype (%) [2, 5]: 9% | Population Mitochondria Different-Phenotype (%) [2, 5]: 13% | Population Mitotic Cells (%) [2, 5]: 76% | Population Normal (%) [2, 5]: 94% | Population Pyknosed Nuclei (%) [2, 5]: 11% | Population Tubulin-Different-Phenotype (%) [2, 5]: 15% | Total Cell Count [2, 5]: 149 | Population Apoptotic (%) [2, 6]: 0% | Population Fragmented Nuclei (%) [2, 6]: 13% | Population Healthy Nuclei (%) [2, 6]: 86% | Population Hoechst High Intensity Objects (%) [2, 6]: 14% | Population Membrane Permeable-Phenotype (%) [2, 6]: 4% | Population Mitochondria Different-Phenotype (%) [2, 6]: 10% | Population Mitotic Cells (%) [2, 6]: 0% | Population Normal (%) [2, 6]: 85% | Population Pyknosed Nuclei (%) [2, 6]: 0% | Population Tubulin-Different-Phenotype (%) [2, 6]: 30% | Total Cell Count [2, 6]: 71 | Population Apoptotic (%) [2, 7]: 40% | Population Fragmented Nuclei (%) [2, 7]: 16% | Population Healthy Nuclei (%) [2, 7]: 77% | Population Hoechst High Intensity Objects (%) [2, 7]: 7% | Population Membrane Permeable-Phenotype (%) [2, 7]: 6% | Population Mitochondria Different-Phenotype (%) [2, 7]: 10% | Population Mitotic Cells (%) [2, 7]: 60% | Population Normal (%) [2, 7]: 92% | Population Pyknosed Nuclei (%) [2, 7]: 6% | Population Tubulin-Different-Phenotype (%) [2, 7]: 5% | Total Cell Count [2, 7]: 200 | Population Apoptotic (%) [2, 8]: 0% | Population Fragmented Nuclei (%) [2, 8]: 4% | Population Healthy Nuclei (%) [2, 8]: 95% | Population Hoechst High Intensity Objects (%) [2, 8]: 8% | Population Membrane Permeable-Phenotype (%) [2, 8]: 2% | Population Mitochondria Different-Phenotype (%) [2, 8]: 13% | Population Mitotic Cells (%) [2, 8]: 0% | Population Normal (%) [2, 8]: 91% | Population Pyknosed Nuclei (%) [2, 8]: 0% | Population Tubulin-Different-Phenotype (%) [2, 8]: 30% | Total Cell Count [2, 8]: 68 | Population Apoptotic (%) [2, 9]: 52% | Population Fragmented Nuclei (%) [2, 9]: 8% | Population Healthy Nuclei (%) [2, 9]: 84%
